Measured values from ChEMBL document CHEMBL4732138, “Evaluation of the Structure-Activity Relationship of Microtubule-Targeting 1,2,4-Triazolo[1,5-a]pyrimidines Identifies New Candidates for Neurodegenerative Tauopathies” (J Med Chem, 2021).

How the values were obtained:
Tubulin (Homo sapiens) [1] = molecular target: T1, Tubulin (Homo sapiens) (UniProt P68371+Q9H4B7+P0DPH7+P68366+Q13509+Q71U36+P04350+Q3ZCM7+P07437+P68363+Q9BQE3+Q6PEY2+Q13885+Q9BVA1+Q9BUF5); assay: Stabilization of microtubules in human QBI293 cells assessed as fold change in acetylated tubulin levels at 10 uM after 4 hrs by ELISA relative to cevipabulin; assay type: cell-based
Tubulin (Homo sapiens) [2] = molecular target: T1, Tubulin (Homo sapiens); assay: Stabilization of microtubules in human QBI293 cells assessed as fold change in acetylated tubulin levels at 1 uM after 4 hrs by ELISA relative to DMSO; assay type: cell-based
Summary of the method: (§1)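 QBI293 cells were grown in DMEM with 10% FBS, 2 mM L-glutamine and penicillin/streptomycin, then plated at 6 × 10^5 cells/well and left overnight. Medium was replaced with fresh medium holding vehicle (DMSO) or compound, and cells were incubated 4 h. Whole-cell extract supernatants were protein-normalized by BCA assay. AcTub and α-tubulin were quantified by ELISA against standard curves. Values are fold-change over DMSO, analysed by one-way ANOVA.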

Tubulin (Homo sapiens) [3] = molecular target: T1, Tubulin (Homo sapiens); assay: Stabilization of microtubules in human QBI293 cells assessed as fold change in acetylated tubulin levels at 1 uM after 4 hrs by ELISA relative to cevipabulin; assay type: cell-based
Tubulin (Homo sapiens) [4] = molecular target: T1, Tubulin (Homo sapiens); assay: Stabilization of microtubules in human QBI293 cells assessed as increase in acetylated tubulin levels after 4 hrs by ELISA; assay type: cell-based
Summary of the method: (§2)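 QBI293 cells are grown in DMEM with 10% FBS, 2 mM L-glutamine and penicillin/streptomycin, plated at 6 × 10^5 cells/well and incubated overnight. […] Acetyl- and total α-tubulin in whole-cell extract supernatants are measured by ELISA against standard curves, with protein by BCA. Values are fold-change over DMSO; AcTub is also given relative to 100 nM cevipabulin positive control. Significance is by one-way ANOVA.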

Tubulin (Homo sapiens) [5] = molecular target: T1, Tubulin (Homo sapiens); assay: Stabilization of microtubules in human QBI293 cells assessed as fold change in alpha tubulin levels at 1 uM after 4 hrs by ELISA relative to DMSO; assay type: cell-based; summary of the method: as §1
Tubulin (Homo sapiens) [6] = molecular target: T1, Tubulin (Homo sapiens); assay: Stabilization of microtubules in human QBI293 cells assessed as fold change in alpha tubulin levels at 10 uM after 4 hrs by ELISA relative to DMSO; assay type: cell-based; summary of the method: as §1
Tubulin (Homo sapiens) [7] = molecular target: T1, Tubulin (Homo sapiens); assay: Stabilization of microtubules in human QBI293 cells assessed as fold change in acetylated tubulin levels at 10 uM after 4 hrs by ELISA relative to DMSO; assay type: cell-based; summary of the method: as §1
[8] = n-octanol-water distribution coefficient, log D of the compound at pH 7.4 by shake flask method; assay type: physicochemical
Summary of the method: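 Distribution coefficient between n-octanol and water at pH 7.4, measured by shake-flask method.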

Tubulin (Homo sapiens) [9] = molecular target: T1, Tubulin (Homo sapiens); assay: Stabilization of microtubules in human QBI293 cells assessed as decrease in alpha-tubulin levels at 1 to 10 uM after 4 hrs by ELISA relative to control; assay type: cell-based; set-up: scale not given: the % may be the effect or the level left; settings: dose 1-10 µM; summary of the method: as §2
[10] = n-octanol/water, read-out: logD

SMILES: C[C@@H](Nc1c(-c2c(F)cc(F)cc2F)c(Cl)nc2ncnn12)C(F)(F)F
- fold change (FC) (Tubulin (Homo sapiens) [1]): 0.43
- fold change (FC) (Tubulin (Homo sapiens) [2]): 1.39
- fold change (FC) (Tubulin (Homo sapiens) [3]): 0.24
- Activity (Tubulin (Homo sapiens) [4]): Dose-dependent effect
- fold change (FC) (Tubulin (Homo sapiens) [5]): 1.23
- fold change (FC) (Tubulin (Homo sapiens) [6]): 1.47
- fold change (FC) (Tubulin (Homo sapiens) [7]): 2.47

SMILES: CO[C@H]1C[C@H]2CC[C@@H](C1)N2c1c(-c2c(F)cc(F)cc2F)c(Cl)nc2ncnn12
- fold change (FC) (Tubulin (Homo sapiens) [1]): 1.11
- fold change (FC) (Tubulin (Homo sapiens) [2]): 3.65
- fold change (FC) (Tubulin (Homo sapiens) [3]): 0.54
- Activity (Tubulin (Homo sapiens) [4]): Dose-dependent effect
- logD [8, 10]: 3.38
- fold change (FC) (Tubulin (Homo sapiens) [5]): 1.12
- fold change (FC) (Tubulin (Homo sapiens) [6]): 1.38
- fold change (FC) (Tubulin (Homo sapiens) [7]): 7.43

SMILES: COc1cc(F)c(-c2c(Cl)nc3ncnn3c2N[C@@H](C)C(F)(F)F)c(F)c1
- fold change (FC) (Tubulin (Homo sapiens) [1]): 0.42
- fold change (FC) (Tubulin (Homo sapiens) [2]): 3.16
- Activity (Tubulin (Homo sapiens) [9]): > 15%
- fold change (FC) (Tubulin (Homo sapiens) [3]): 0.64
- fold change (FC) (Tubulin (Homo sapiens) [5]): 0.72
- fold change (FC) (Tubulin (Homo sapiens) [6]): 0.51
- fold change (FC) (Tubulin (Homo sapiens) [7]): 2.07

SMILES: CC(C)[C@@H](C)Nc1c(-c2c(F)cccc2F)c(Cl)nc2ncnn12
- fold change (FC) (Tubulin (Homo sapiens) [1]): 1.07
- fold change (FC) (Tubulin (Homo sapiens) [2]): 4.36
- fold change (FC) (Tubulin (Homo sapiens) [3]): 0.96
- logD [8, 10]: 3.16
- fold change (FC) (Tubulin (Homo sapiens) [5]): 1
- fold change (FC) (Tubulin (Homo sapiens) [6]): 0.96
- fold change (FC) (Tubulin (Homo sapiens) [7]): 4.88

SMILES: C[C@H](Nc1c(-c2c(F)cccc2F)c(Cl)nc2ncnn12)C(F)(F)F
- fold change (FC) (Tubulin (Homo sapiens) [1]): 0.39
- fold change (FC) (Tubulin (Homo sapiens) [2]): 2.2
- fold change (FC) (Tubulin (Homo sapiens) [3]): 0.16
- Activity (Tubulin (Homo sapiens) [4]): Dose-dependent effect
- fold change (FC) (Tubulin (Homo sapiens) [5]): 1.06
- fold change (FC) (Tubulin (Homo sapiens) [6]): 1.02
- fold change (FC) (Tubulin (Homo sapiens) [7]): 5.28

SMILES: N#Cc1ccc(-c2c(Cl)nc3ncnn3c2N2CCCCCC2)c(F)c1
- fold change (FC) (Tubulin (Homo sapiens) [1]): 0.97
- fold change (FC) (Tubulin (Homo sapiens) [2]): 7.17
- fold change (FC) (Tubulin (Homo sapiens) [3]): 0.55
- logD [8, 10]: 3.15
- fold change (FC) (Tubulin (Homo sapiens) [5]): 1.04
- fold change (FC) (Tubulin (Homo sapiens) [6]): 0.99
- fold change (FC) (Tubulin (Homo sapiens) [7]): 12.6

SMILES: Fc1cc(F)c(-c2c(Cl)nc3ncnn3c2NC2CCC2)c(F)c1
- fold change (FC) (Tubulin (Homo sapiens) [1]): 0.23
- fold change (FC) (Tubulin (Homo sapiens) [2]): 0.97
- fold change (FC) (Tubulin (Homo sapiens) [3]): 0.13
- Activity (Tubulin (Homo sapiens) [4]): Dose-dependent effect
- fold change (FC) (Tubulin (Homo sapiens) [5]): 0.94
- fold change (FC) (Tubulin (Homo sapiens) [6]): 0.95
- fold change (FC) (Tubulin (Homo sapiens) [7]): 1.75

SMILES: C[C@H](Nc1c(-c2ccc(F)c(F)c2)c(Cl)nc2ncnn12)C(F)(F)F
- fold change (FC) (Tubulin (Homo sapiens) [1]): 0.12
- fold change (FC) (Tubulin (Homo sapiens) [2]): 1.85
- fold change (FC) (Tubulin (Homo sapiens) [3]): 0.05
- Activity (Tubulin (Homo sapiens) [4]): Dose-dependent effect
- fold change (FC) (Tubulin (Homo sapiens) [5]): 1.01
- fold change (FC) (Tubulin (Homo sapiens) [6]): 1.13
- fold change (FC) (Tubulin (Homo sapiens) [7]): 4.76

SMILES: CC(C)CNc1c(-c2c(F)cc(F)cc2F)c(Cl)nc2ncnn12
- fold change (FC) (Tubulin (Homo sapiens) [1]): 0.53
- fold change (FC) (Tubulin (Homo sapiens) [2]): 1.63
- fold change (FC) (Tubulin (Homo sapiens) [3]): 0.38
- Activity (Tubulin (Homo sapiens) [4]): Dose-dependent effect
- fold change (FC) (Tubulin (Homo sapiens) [5]): 1.3
- fold change (FC) (Tubulin (Homo sapiens) [6]): 0.99
- fold change (FC) (Tubulin (Homo sapiens) [7]): 2.28

SMILES: CO[C@H]1C[C@H]2CC[C@@H](C1)N2c1c(-c2c(F)cc(C#N)cc2F)c(Cl)nc2ncnn12
- fold change (FC) (Tubulin (Homo sapiens) [1]): 1.06
- fold change (FC) (Tubulin (Homo sapiens) [2]): 2.61
- fold change (FC) (Tubulin (Homo sapiens) [3]): 0.64
- logD [8, 10]: 2.74
- fold change (FC) (Tubulin (Homo sapiens) [5]): 0.99
- fold change (FC) (Tubulin (Homo sapiens) [6]): 1
- fold change (FC) (Tubulin (Homo sapiens) [7]): 4.32

SMILES: C[C@H](Nc1c(-c2ccc(F)c(F)c2F)c(Cl)nc2ncnn12)C(F)(F)F
- fold change (FC) (Tubulin (Homo sapiens) [1]): 0.34
- fold change (FC) (Tubulin (Homo sapiens) [2]): 1.5
- fold change (FC) (Tubulin (Homo sapiens) [3]): 0.12
- Activity (Tubulin (Homo sapiens) [4]): Dose-dependent effect
- fold change (FC) (Tubulin (Homo sapiens) [5]): 1.11
- fold change (FC) (Tubulin (Homo sapiens) [6]): 0.88
- fold change (FC) (Tubulin (Homo sapiens) [7]): 4.28

SMILES: C[C@H](Nc1c(-c2ccc(F)cc2F)c(Cl)nc2ncnn12)C(F)(F)F
- fold change (FC) (Tubulin (Homo sapiens) [1]): 0.27
- fold change (FC) (Tubulin (Homo sapiens) [2]): 1.54
- fold change (FC) (Tubulin (Homo sapiens) [3]): 0.13
- Activity (Tubulin (Homo sapiens) [4]): Dose-dependent effect
- fold change (FC) (Tubulin (Homo sapiens) [5]): 0.99
- fold change (FC) (Tubulin (Homo sapiens) [6]): 0.86
- fold change (FC) (Tubulin (Homo sapiens) [7]): 3.19

SMILES: CC(C)[C@@H](C)Nc1c(-c2ccc(C#N)cc2F)c(Cl)nc2ncnn12 (stereo in doubt; 68)
- logD ([8]; octanol/water): 2.67

SMILES: C[C@H](Nc1c(-c2c(F)cc(C#N)cc2F)c(Cl)nc2ncnn12)C(F)(F)F
- fold change (FC) (Tubulin (Homo sapiens) [1]): 0.51
- fold change (FC) (Tubulin (Homo sapiens) [2]): 1.9
- fold change (FC) (Tubulin (Homo sapiens) [3]): 0.27
- Activity (Tubulin (Homo sapiens) [4]): Dose-dependent effect
- fold change (FC) (Tubulin (Homo sapiens) [5]): 0.94
- fold change (FC) (Tubulin (Homo sapiens) [6]): 0.95
- fold change (FC) (Tubulin (Homo sapiens) [7]): 3.56

SMILES: Fc1cc(F)c(-c2c(Cl)nc3ncnn3c2NC2CCCCC2)c(F)c1
- fold change (FC) (Tubulin (Homo sapiens) [1]): 0.23
- fold change (FC) (Tubulin (Homo sapiens) [2]): 1.13
- fold change (FC) (Tubulin (Homo sapiens) [3]): 0.07
- Activity (Tubulin (Homo sapiens) [4]): Dose-dependent effect
- fold change (FC) (Tubulin (Homo sapiens) [5]): 1.07
- fold change (FC) (Tubulin (Homo sapiens) [6]): 0.99
- fold change (FC) (Tubulin (Homo sapiens) [7]): 3.51
